Assay results collected from several papers.
Protocols differ between the studies behind these lines.
HTR2A: 5-hydroxytryptamine receptor 2A (HTR2A, Homo sapiens, UniProt P28223)
ADORA2A: Adenosine receptor A2a (ADORA2A, Homo sapiens, UniProt P29274)
HDAC2: Histone deacetylase 2 (HDAC2, Homo sapiens, UniProt Q92769)

Structure (SMILES)	target	effect on	action	technique	endpoint	value
N#C[C@@]12C[C@@H]1[C@@H](n1cnc3c(NCc4cccc(Cl)c4)nc(I)nc31)[C@H](O)[C@@H]2O	HTR2A	ligand displacement		radioligand	Ki	4900 nM
COc1ccccc1CC1CCN(CC(=O)c2cc(C)[nH]c2C)C1 (stereo not drawn)	HTR2A	calcium signal	antagonist		IC50	13.2 µM
CN(C)c1ncnc2c1ncn2[C@@H]1O[C@H](CO)[C@@H](O)[C@H]1O	ADORA2A	G protein activation	agonist		EC50	3.2 µM
O=C(NO)c1cncc(OS(=O)(=O)Oc2ccc(C(F)(F)F)cc2)c1	HDAC2	enzyme activity	inhibitor	fluorescence	Ki	1310 nM
Cc1[nH]c2ccccc2c1SCCNC(=O)C1NCCC1C1CC1 (stereo not drawn)	HTR2A	calcium signal	antagonist		IC50	31.7 µM
CC(C)=CCNc1ncnc2c1ncn2[C@@H]1O[C@H](CO)[C@@H](O)[C@H]1O	ADORA2A	G protein activation	agonist		EC50	6.4 µM
O=C(/C=C/c1cccc(OS(=O)(=O)Oc2ccc(C(F)(F)F)cc2)c1)NO	HDAC2	enzyme activity	inhibitor	fluorescence	Ki	105 nM
N#C[C@@]12C[C@@H]1[C@@H](n1cnc3c(N[C@@H](C4CCC4)C4CC4)nc(I)nc31)[C@H](O)[C@@H]2O	ADORA2A	ligand displacement		radioligand	Ki	> 10000 nM
C=CCO[C@H]1O[C@H](CO)[C@@H](OP(=O)(O)O[C@H]2O[C@H](CO)[C@@H](O)[C@H](O)[C@@H]2O)[C@H](O)[C@@H]1O	CLEC4E (Homo sapiens, UniProt Q9ULY5)	binding		BLI	Kd	1590 nM
